Data taken from ChEMBL document CHEMBL1153488, “Discovery of (3-endo)-3-(2-cyano-2,2-diphenylethyl)-8,8-dimethyl-8-azoniabicyclo[3.2.1]octane bromide as an efficacious inhaled muscarinic acetylcholine receptor antagonist for the treatment of COPD” (Bioorg Med Chem Lett, 2009).
Active and inactive are the calls of the source. No cut-off for these calls is given here.

Columns and labels:
[1] = biological target: T1, Muscarinic acetylcholine receptor M3 (Homo sapiens, UniProt P20309); experiment: Antagonist activity against human cloned muscarinic M3 receptor expressed in CHO cells assessed as inhibition of acetylcholine-induced calcium mobilization by FLIPR; format: functional, cell-based
[2] = biological target: T2, Muscarinic acetylcholine receptor M1 (Homo sapiens, UniProt P11229); experiment: Antagonist activity against human cloned muscarinic M1 receptor expressed in CHO cells assessed as inhibition of acetylcholine-induced calcium mobilization by FLIPR; format: functional, cell-based
T2 sequence (P11229 whole entry): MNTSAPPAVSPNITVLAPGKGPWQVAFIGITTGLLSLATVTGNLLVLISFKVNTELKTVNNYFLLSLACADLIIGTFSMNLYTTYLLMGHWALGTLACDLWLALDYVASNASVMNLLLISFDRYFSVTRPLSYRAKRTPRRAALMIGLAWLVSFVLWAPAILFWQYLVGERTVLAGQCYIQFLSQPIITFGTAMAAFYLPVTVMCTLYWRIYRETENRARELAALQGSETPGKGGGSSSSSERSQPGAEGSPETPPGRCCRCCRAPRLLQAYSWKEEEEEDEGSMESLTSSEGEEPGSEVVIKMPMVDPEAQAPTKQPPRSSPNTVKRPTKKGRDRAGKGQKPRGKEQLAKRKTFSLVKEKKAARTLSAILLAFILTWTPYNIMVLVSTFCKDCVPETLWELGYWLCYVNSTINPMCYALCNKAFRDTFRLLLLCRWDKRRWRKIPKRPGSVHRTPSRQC

[3] = biological target: T3, Muscarinic acetylcholine receptor M2 (Homo sapiens, UniProt P08172); experiment: Antagonist activity against human cloned muscarinic M2 receptor expressed in CHO cells assessed as inhibition of acetylcholine-induced calcium mobilization by FLIPR; format: functional, cell-based
T3 sequence (P08172 whole entry): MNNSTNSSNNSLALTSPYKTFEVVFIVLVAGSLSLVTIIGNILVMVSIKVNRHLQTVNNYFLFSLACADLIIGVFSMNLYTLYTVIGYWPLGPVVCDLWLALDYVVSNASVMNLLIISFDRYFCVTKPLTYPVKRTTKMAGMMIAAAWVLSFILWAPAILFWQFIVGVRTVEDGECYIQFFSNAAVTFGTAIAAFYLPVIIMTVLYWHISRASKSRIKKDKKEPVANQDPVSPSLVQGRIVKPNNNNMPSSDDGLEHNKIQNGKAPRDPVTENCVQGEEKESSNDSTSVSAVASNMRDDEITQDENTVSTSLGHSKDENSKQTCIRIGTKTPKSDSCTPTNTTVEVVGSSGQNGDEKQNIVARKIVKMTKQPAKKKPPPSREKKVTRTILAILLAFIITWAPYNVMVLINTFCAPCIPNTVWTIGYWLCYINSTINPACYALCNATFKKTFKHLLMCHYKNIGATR

[4] = biological target: T4, Muscarinic acetylcholine receptor M1 (Homo sapiens) (UniProt P11229); experiment: Agonist activity at human cloned muscarinic M1 receptor expressed in CHO cells assessed as effect on calcium mobilization by FLIPR; format: functional, cell-based
T4 sequence (whole entry): T2 sequence (P11229 whole entry)
Procedure, shortened: (§1)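 CHO cells stably carrying cloned human M1, M2 or M3 receptor; compound applied alone and checked for direct receptor stimulation, read as calcium mobilization on a standard FLIPR protocol.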

[5] = biological target: T5, Muscarinic acetylcholine receptor M2 (Homo sapiens) (UniProt P08172); experiment: Agonist activity at human cloned muscarinic M2 receptor expressed in CHO cells assessed as effect on calcium mobilization by FLIPR; format: functional, cell-based; procedure, shortened: as §1
T5 sequence (whole entry): T3 sequence (P08172 whole entry)

[6] = biological target: T1, Muscarinic acetylcholine receptor M3; experiment: Agonist activity at human cloned muscarinic M3 receptor expressed in CHO cells assessed as effect on calcium mobilization by FLIPR; format: functional, cell-based; procedure, shortened: as §1
[7] = test system: Mus musculus; experiment: Bronchoprotection in Balb/C mouse bronchoconstriction model assessed as inhibition of aerosolized methacholin-induced bronchoconstriction at 5 ug administered intranasally 24 hrs before methacholin challenge; format: functional
[8] = biological target: T1, Muscarinic acetylcholine receptor M3; experiment: Antagonist activity against human cloned muscarinic M3 receptor expressed in CHO cells assessed as inhibition of acetylcholine-induced calcium mobilization by measuring ratio of acetylcholine EC50 in presence and absence of compound by FLIPR assay; format: functional, cell-based; conditions: read-out: pA2 (converted)
Procedure, shortened: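 CHO cells expressing cloned human M3 receptor, stimulated with ACh. Calcium mobilization read by a standard FLIPR protocol. ACh EC50 was measured with and without a single concentration of compound, and pA2 was derived from the ratio of the EC50s.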

[9] = biological target: T3, Muscarinic acetylcholine receptor M2; experiment: Antagonist activity against human cloned muscarinic M2 receptor expressed in CHO cells assessed as inhibition of acetylcholine-induced calcium mobilization by measuring ratio of acetylcholine EC50 in presence and absence of compound by FLIPR assay; format: functional, cell-based; conditions: read-out: pA2 (converted)
Procedure, shortened: (§2)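 Run as pA2 determination on FLIPR in CHO cells expressing human M1 or M2 receptor: ACh concentration–response run with and without a single concentration of compound, calcium mobilization read, and the ratio of ACh EC50 values used to derive pA2.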

[10] = biological target: T1, Muscarinic acetylcholine receptor M3; experiment: Displacement of [3H]N-methyl Scopolamine from human cloned muscarinic M3 receptor expressed in CHO cell membrane; format: cell membranes
Procedure, shortened: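 SPA-format competition binding on membranes from CHO cells expressing the human M3 receptor, against 0.5 nM [3H]-N-methyl scopolamine. Ki values are the mean of two or more independent assays.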

[11] = biological target: T2, Muscarinic acetylcholine receptor M1; experiment: Antagonist activity against human cloned muscarinic M1 receptor expressed in CHO cells assessed as inhibition of acetylcholine-induced calcium mobilization by measuring ratio of acetylcholine EC50 in presence and absence of compound by FLIPR assay; format: functional, cell-based; conditions: read-out: pA2 (converted); procedure, shortened: as §2
[12] = biological target: T3, Muscarinic acetylcholine receptor M2; experiment: Displacement of [3H]N-methyl Scopolamine from human cloned muscarinic M2 receptor expressed in CHO cell membrane; format: cell membranes
Procedure, shortened: (§3)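 SPA format with CHO cell membrane preparations bearing human M1 or M2 receptor; competition versus 0.5 nM [3H]-N-methyl scopolamine; Ki reported; mean of two or more independent assays.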

[13] = biological target: T2, Muscarinic acetylcholine receptor M1; experiment: Displacement of [3H]N-methyl Scopolamine from human cloned muscarinic M1 receptor expressed in CHO cell membrane; format: cell membranes; procedure, shortened: as §3
[14] = test system: Mus musculus; experiment: Bronchoprotection in Balb/C mouse bronchoconstriction model assessed as inhibition of aerosolized methacholin-induced bronchoconstriction administered intranasally before 5 hrs before methacholin challenge; format: functional, organism-based
Procedure, shortened: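 Balb/C mice (n = 4) dosed intranasally across a dose range (µg/mouse), challenged 5 h later with aerosolized methacholine 30 mg/ml for 2 min; Penh by whole-body plethysmography over 5 min; ratio of post-drug to pre-drug Penh (1.0 = 0% inhibition, 0.0 = 100%); ED50 from dose–response.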

[15] = test system: Mus musculus; experiment: Bronchoprotection in Balb/C mouse bronchoconstriction model assessed as inhibition of aerosolized methacholin-induced bronchoconstriction at 0.5 ug administered intranasally before 0.25 to 48 hrs before methacholin challenge; format: functional, organism-based
Procedure, shortened: (§4)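 Balb/C mice (n = 4) dosed intranasally at 0.5 or 5.0 µg per mouse, then challenged with aerosolized methacholine 30 mg/ml for 2 min at 0.25–48 h after dosing; Penh by plethysmography over 5 min, expressed as post-drug/pre-drug Penh ratio.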

[16] = test system: Mus musculus; experiment: Bronchoprotection in Balb/C mouse bronchoconstriction model assessed as inhibition of aerosolized methacholin-induced bronchoconstriction at 5 ug administered intranasally before 0.25 to 48 hrs before methacholin challenge; format: functional, organism-based; procedure, shortened: as §4
[17] = test system: Mus musculus; experiment: Bronchoprotection in Balb/C mouse bronchoconstriction model assessed as inhibition of aerosolized methacholin-induced bronchoconstriction at 50 ug administered intranasally 24 hrs before methacholin challenge; format: functional
Procedure, shortened: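 Conscious mice given compound by inhalation at 50 µg per mouse 24 h before challenge with aerosolized methacholine; bronchoconstriction inhibition recorded.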

| SMILES | IC50 [1] | IC50 [2] | IC50 [3] | Activity [4] | Activity [5] | Activity [6] | inhibition (INH) [7] | Kb [8] | Kb [9] | Ki [10] | Kb [11] | Ki [12] | Ki [13] | Activity [14] | Activity [15] | Activity [16] | inhibition (INH) [17] |
| --- | --- | --- | --- | --- | --- | --- | --- | --- | --- | --- | --- | --- | --- | --- | --- | --- | --- |
| CN1[C@@H]2CC[C@H]1C[C@@H](CC(c1ccccc1)(c1ccccc1)c1ccccc1)C2 | 206 nM | 105 nM | 1200 nM | inactive | inactive | inactive | – | – | – | – | – | – | – | – | – | – | – |
| CN1[C@@H]2CC[C@H]1C[C@@H](CC(CNS(=O)(=O)c1ccccc1)(c1ccccc1)c1ccccc1)C2 | 1060 nM | 770 nM | 458 nM | inactive | inactive | inactive | – | – | – | – | – | – | – | – | – | – | – |
| C[N+]1(C)[C@@H]2CC[C@H]1C[C@@H](CC(C#N)(c1ccccc1)c1ccccc1)C2.[Br-] | < 10 nM | < 10 nM | < 10 nM | inactive | inactive | inactive | >95% | 0.02 nM | 0.0501 nM | 0.0631 nM | 0.00398 nM | 0.158 nM | 0.0501 nM | Dose-dependent effect | Active | Active | – |
| CN1[C@@H]2CC[C@H]1C[C@@H](CC(O)(c1ccccc1)c1ccccc1)C2 | < 10 nM | < 10 nM | < 10 nM | inactive | inactive | inactive | – | 2.51 nM | 3.98 nM | 2 nM | 0.794 nM | 6.31 nM | 0.501 nM | – | – | – | <5% |
| CN1[C@@H]2CC[C@H]1C[C@@H](CC(C(=O)O)(c1ccccc1)c1ccccc1)C2 | 687 nM | 277 nM | 240 nM | inactive | inactive | inactive | – | – | – | – | – | – | – | – | – | – | – |
| CN1[C@@H]2CC[C@H]1C[C@@H](CC(CNC(N)=O)(c1ccccc1)c1ccccc1)C2 | 6400 nM | 3830 nM | 5340 nM | inactive | inactive | inactive | – | – | – | – | – | – | – | – | – | – | – |
| C[N+]1(C)[C@@H]2CC[C@H]1C[C@@H](CC(O)(c1ccccc1)c1ccccc1)C2.[Br-] | < 10 nM | < 10 nM | < 10 nM | inactive | inactive | inactive | 34% | 0.501 nM | 0.501 nM | 3.16 nM | 0.251 nM | 3.98 nM | 1.58 nM | – | – | – | – |
| CN1[C@@H]2CC[C@H]1C[C@@H](CC(CNS(C)(=O)=O)(c1ccccc1)c1ccccc1)C2 | 2730 nM | 1600 nM | 2120 nM | inactive | inactive | inactive | – | – | – | – | – | – | – | – | – | – | – |
| C[N+]1(C)[C@@H]2CC[C@H]1C[C@@H](CC(CO)(c1ccccc1)c1ccccc1)C2.[Br-] | < 10 nM | < 10 nM | < 10 nM | inactive | inactive | inactive | 23% | 3.16 nM | 5.01 nM | 2.51 nM | 1.58 nM | 3.98 nM | 1.26 nM | – | – | – | – |
| CN1[C@@H]2CC[C@H]1C[C@@H](CC(C#N)(c1ccccc1)c1ccccc1)C2 | < 10 nM | < 10 nM | < 10 nM | inactive | inactive | inactive | 11% | 0.0631 nM | 0.316 nM | 0.158 nM | 0.0158 nM | 0.501 nM | 0.1 nM | – | – | – | – |
| CCNC(=O)NCC(C[C@H]1C[C@H]2CC[C@@H](C1)N2C)(c1ccccc1)c1ccccc1 | 1940 nM | 1280 nM | 1550 nM | inactive | inactive | inactive | – | – | – | – | – | – | – | – | – | – | – |
| CN1[C@@H]2CC[C@H]1C[C@@H](CC(C(=O)NCc1ccccc1)(c1ccccc1)c1ccccc1)C2 | 839 nM | 596 nM | 545 nM | inactive | inactive | inactive | – | – | – | – | – | – | – | – | – | – | – |
| CN1[C@@H]2CC[C@H]1C[C@@H](CC(CO)(c1ccccc1)c1ccccc1)C2 | < 10 nM | < 10 nM | < 10 nM | inactive | inactive | inactive | 15% | 3.98 nM | 6.31 nM | 2.51 nM | 1.26 nM | 12.6 nM | 1 nM | – | – | – | – |
| CN1[C@@H]2CC[C@H]1C[C@@H](CC(CNC(=O)NCc1ccccc1)(c1ccccc1)c1ccccc1)C2 | 1340 nM | 1020 nM | 1270 nM | inactive | inactive | inactive | – | – | – | – | – | – | – | – | – | – | – |
| CC(=O)NCC(C[C@H]1C[C@H]2CC[C@@H](C1)N2C)(c1ccccc1)c1ccccc1 | 2900 nM | 2200 nM | 3480 nM | inactive | inactive | inactive | – | – | – | – | – | – | – | – | – | – | – |
